The source made the active and inactive calls. No cut-off for these calls is given here.
Experiments:
K562 [1] = assay: Growth inhibition of human K562 cells at 10 uM incubated for 24 hrs by trypan blue dye exclusion assay; assay type: functional; conditions: K562, 24 h, read-out: GI
Outline: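 K562 cells in medium with 5% FBS at 37 °C, 5% CO₂. About 2 × 10⁵ cells/mL cultured 24 h, then compound added at 10 μM. After 24 h exposure, cells counted by hemocytometer and viability scored by trypan blue exclusion, reported as percent growth inhibition.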

K562 [2] = assay: Selectivity index, ratio of IC50 for human HuDe cells to IC50 human K562 cells
Outline: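 Index taken as the ratio of HuDe to K562 IC₅₀. For K562: about 2 × 10⁵ cells/mL, compounds added at graded concentrations, viable count by trypan blue exclusion with a hemocytometer after 24 h. For HuDe primary epidermal cells: 2 × 10⁴ cells/mL, drugs or 0.1% DMSO added 24 h after seeding, MTT read at 570 nm (690 nm blank) after 72 h.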

[3] = Growth inhibition of human NCI60 cells assessed as cell growth level at 10 uM by NCI standard protocol based method; assay type: functional; parameters: scale not given: the % may be the effect or the level left
Outline: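 NCI 60-cell-line screen (leukemia, lung, colon, melanoma, renal, ovarian, brain, breast, prostate) run to the NCI standard protocol. Single high dose of 10⁻⁵ M, read as growth percent. Mean graph midpoint is the arithmetic mean over all lines tested.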

CCRF-CEM = assay: Growth inhibition of human CCRF-CEM cells by NCI standard protocol based method; assay type: functional
Outline: (§1)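 NCI full 60-cell-line panel, 5-dose assay to the NCI standard protocol. GI₅₀ is the molar concentration inhibiting 50% net cell growth. Mean graph midpoint is averaged over all lines; where the effect is not reached, the highest tested concentration is used.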

K562 [4] = assay: Growth inhibition of human K562 cells by NCI standard protocol based method; assay type: functional; outline: as §1
[5] = Growth inhibition of human RPMI8226 cells by NCI standard protocol based method; assay type: functional; conditions: RPMI-8226; outline: as §1
SR = assay: Growth inhibition of human SR cells by NCI standard protocol based method; assay type: functional
Outline: (§2)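 NCI 60-cell-line screen, standard NCI protocol. Single high dose of 10⁻⁵ M first, then a 5-dose assay across the full panel. Reported as GI₅₀, TGI and LC₅₀, the molar concentrations giving 50% net growth inhibition, total growth inhibition and 50% net cell death. Where an effect was not reached, the highest tested concentration was used.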

A549 = assay: Growth inhibition of human A549/ATCC cells by NCI standard protocol based method; assay type: functional; outline: as §1
HOP-62 = assay: Growth inhibition of human HOP62 cells by NCI standard protocol based method; assay type: functional; outline: as §1
[6] = Growth inhibition of human HOP92 cells by NCI standard protocol based method; assay type: functional; conditions: HOP-92; outline: as §1
NCI-H322M = assay: Growth inhibition of human NCI-H322M cells by NCI standard protocol based method; assay type: functional; outline: as §1
[7] = Growth inhibition of human HCC2998 cells by NCI standard protocol based method; assay type: functional; conditions: HCC 2998; outline: as §1
HCT-15 = assay: Growth inhibition of human HCT15 cells by NCI standard protocol based method; assay type: functional; outline: as §1
HT-29 = assay: Growth inhibition of human HT-29 cells by NCI standard protocol based method; assay type: functional; outline: as §1
KM12 = assay: Growth inhibition of human KM12 cells by NCI standard protocol based method; assay type: functional; outline: as §1
SW-620 = assay: Growth inhibition of human SW620 cells by NCI standard protocol based method; assay type: functional; outline: as §2
SF-268 = assay: Growth inhibition of human SF268 cells by NCI standard protocol based method; assay type: functional; outline: as §1
[8] = Growth inhibition of human SF295 cells by NCI standard protocol based method; assay type: functional; conditions: SF-295; outline: as §1
[9] = Growth inhibition of human SF539 cells by NCI standard protocol based method; assay type: functional; conditions: SF-539; outline: as §1
SNB-75 = assay: Growth inhibition of human SNB75 cells by NCI standard protocol based method; assay type: functional; outline: as §2
[10] = Growth inhibition of human LOXIMVI cells by NCI standard protocol based method; assay type: functional; conditions: LOX IMVI; outline: as §1
M14 = assay: Growth inhibition of human M14 cells by NCI standard protocol based method; assay type: functional; outline: as §1
MDA-MB-435 = assay: Growth inhibition of human MDA-MB-435 cells by NCI standard protocol based method; assay type: functional; outline: as §1
SK-MEL-2 = assay: Growth inhibition of human SK-MEL-2 cells by NCI standard protocol based method; assay type: functional; outline: as §1
SK-MEL-28 = assay: Growth inhibition of human SK-MEL-28 cells by NCI standard protocol based method; assay type: functional; outline: as §1
SK-MEL-5 = assay: Growth inhibition of human SK-MEL-5 cells by NCI standard protocol based method; assay type: functional; outline: as §1
UACC-62 = assay: Growth inhibition of human UACC62 cells by NCI standard protocol based method; assay type: functional; outline: as §2
IGROV-1 = assay: Growth inhibition of human IGROV1 cells by NCI standard protocol based method; assay type: functional; outline: as §1
OVCAR-3 = assay: Growth inhibition of human OVCAR3 cells by NCI standard protocol based method; assay type: functional; outline: as §1
NCI/ADR-RES = assay: Growth inhibition of human NCI/ADR-RES cells by NCI standard protocol based method; assay type: functional; outline: as §1
786-0 = assay: Growth inhibition of human 786-0 cells by NCI standard protocol based method; assay type: functional; outline: as §1
A498 = assay: Growth inhibition of human A498 cells by NCI standard protocol based method; assay type: functional; outline: as §1
ACHN = assay: Growth inhibition of human ACHN cells by NCI standard protocol based method; assay type: functional; outline: as §1
CAKI-1 = assay: Growth inhibition of human CAKI-1 cells by NCI standard protocol based method; assay type: functional; outline: as §1
SN12C = assay: Growth inhibition of human SN12C cells by NCI standard protocol based method; assay type: functional; outline: as §2
TK-10 = assay: Growth inhibition of human TK10 cells by NCI standard protocol based method; assay type: functional; outline: as §2
UO-31 = assay: Growth inhibition of human UO31 cells by NCI standard protocol based method; assay type: functional; outline: as §2
DU-145 = assay: Growth inhibition of human DU145 cells by NCI standard protocol based method; assay type: functional; outline: as §1
MCF7 = assay: Growth inhibition of human MCF7 cells by NCI standard protocol based method; assay type: functional; outline: as §1
MDA-MB-231 = assay: Growth inhibition of human MDA-MB-231 cells by NCI standard protocol based method; assay type: functional; outline: as §1
[11] = Growth inhibition of human Hs578T cells by NCI standard protocol based method; assay type: functional; conditions: Hs-578T; outline: as §1
MDA-MB-468 = assay: Growth inhibition of human MDA-MB-468 cells by NCI standard protocol based method; assay type: functional; outline: as §1
Tubulin (Homo sapiens) [12] = target: T1, Tubulin (Homo sapiens) (UniProt P68371+Q9H4B7+P0DPH7+P68366+Q13509+Q71U36+P04350+Q3ZCM7+P07437+P68363+Q9BQE3+Q6PEY2+Q13885+Q9BVA1+Q9BUF5); assay: Inhibition of tubulin (unknown origin) assembly; assay type: protein-complex assay
Tubulin (Homo sapiens) [13] = target: T1, Tubulin (Homo sapiens); assay: Inhibition of colchicine binding to tubulin (unknown origin); assay type: protein-complex assay
NCI-H226 = assay: Growth inhibition of human NCI-H226 cells by NCI standard protocol based method; assay type: functional; outline: as §1
UACC-257 = assay: Growth inhibition of human UACC257 cells by NCI standard protocol based method; assay type: functional; outline: as §2

SMILES: NC(=O)c1cc(Cl)ccc1NC(=O)COc1ccccc1
- inhibition of growth at 10 µM (K562 [1]): 87%
- Ratio IC50 (K562 [2]): 621.38
- Activity [3]: 46.4%
- GI50 (CCRF-CEM): 3070 nM
- GI50 (K562 [4]): 854 nM
- GI50 [5]: 4330 nM
- GI50 (SR): 777 nM
- GI50 (A549): 7060 nM
- GI50 (HOP-62): 5880 nM
- GI50 [6]: 5700 nM
- GI50 (NCI-H322M): 7090 nM
- GI50 [7]: 12100 nM
- GI50 (HCT-15): 1570 nM
- GI50 (HT-29): 1740 nM
- GI50 (KM12): 2130 nM
- GI50 (SW-620): 2580 nM
- GI50 (SF-268): 9890 nM
- GI50 [8]: 1960 nM
- GI50 [9]: 1800 nM
- GI50 (SNB-75): 1810 nM
- GI50 [10]: 8330 nM
- GI50 (M14): 2210 nM
- GI50 (MDA-MB-435): 356 nM
- GI50 (SK-MEL-2): 5080 nM
- GI50 (SK-MEL-28): 6250 nM
- GI50 (SK-MEL-5): 7450 nM
- GI50 (UACC-62): 5420 nM
- GI50 (IGROV-1): 5600 nM
- GI50 (OVCAR-3): 2300 nM
- GI50 (NCI/ADR-RES): 1430 nM
- GI50 (786-0): 9540 nM
- GI50 (A498): 1410 nM
- GI50 (ACHN): 10700 nM
- GI50 (CAKI-1): 4180 nM
- GI50 (SN12C): 17000 nM
- GI50 (TK-10): 63800 nM
- GI50 (UO-31): 17500 nM
- GI50 (DU-145): 6010 nM
- GI50 (MCF7): 1810 nM
- GI50 (MDA-MB-231): 9010 nM
- GI50 [11]: 4650 nM
- GI50 (MDA-MB-468): 1740 nM
- inhibition (Tubulin (Homo sapiens) [12]): inactive
- inhibition (Tubulin (Homo sapiens) [13]): inactive

SMILES: COc1cc(NC(=O)COc2ccccc2)c(C(N)=O)cc1OC
- inhibition of growth at 10 µM (K562 [1]): 72.8%
- Ratio IC50 (K562 [2]): 280.52
- Activity [3]: 27.38%
- GI50 (CCRF-CEM): 562 nM
- GI50 (K562 [4]): 310 nM
- GI50 [5]: 2270 nM
- GI50 (SR): 515 nM
- GI50 (A549): 917 nM
- GI50 (HOP-62): 1750 nM
- GI50 [6]: 17700 nM
- GI50 (NCI-H226): 42800 nM
- GI50 (NCI-H322M): 5770 nM
- GI50 [7]: 3330 nM
- GI50 (HCT-15): 804 nM
- GI50 (HT-29): 437 nM
- GI50 (KM12): 443 nM
- GI50 (SW-620): 646 nM
- GI50 (SF-268): 6770 nM
- GI50 [8]: 930 nM
- GI50 [9]: 563 nM
- GI50 (SNB-75): 547 nM
- GI50 [10]: 1810 nM
- GI50 (M14): 4000 nM
- GI50 (MDA-MB-435): 614 nM
- GI50 (SK-MEL-2): 203 nM
- GI50 (SK-MEL-28): 24200 nM
- GI50 (SK-MEL-5): 766 nM
- GI50 (UACC-257): > 100000 nM
- GI50 (UACC-62): 2520 nM
- GI50 (IGROV-1): 4070 nM
- GI50 (OVCAR-3): 472 nM
- GI50 (NCI/ADR-RES): 487 nM
- GI50 (786-0): 7320 nM
- GI50 (A498): 2770 nM
- GI50 (ACHN): 8120 nM
- GI50 (CAKI-1): 3800 nM
- GI50 (SN12C): 3120 nM
- GI50 (TK-10): 14400 nM
- GI50 (UO-31): 13500 nM
- GI50 (DU-145): 914 nM
- GI50 (MCF7): 661 nM
- GI50 (MDA-MB-231): 2390 nM
- GI50 [11]: 771 nM
- GI50 (MDA-MB-468): 848 nM
- inhibition (Tubulin (Homo sapiens) [12]): inactive
- inhibition (Tubulin (Homo sapiens) [13]): inactive

From ChEMBL document CHEMBL3612047, “Synthesis, antiproliferative activity and possible mechanism of action of novel 2-acetamidobenzamides bearing the 2-phenoxy functionality” (Bioorg Med Chem, 2015)
